Experimental data as given in ChEMBL document CHEMBL1141070, “Synthesis and biological activity of flurbiprofen analogues as selective inhibitors of beta-amyloid(1)(-)(42) secretion” (J Med Chem, 2005).

Columns and labels:
[1] = target: T1, Amyloid-beta precursor protein (Homo sapiens, UniProt P05067); assay: Inhibitory concentration against beta-amyloid-42 (Abeta42) secretion was evaluated in human neuroglioma cells (H4-APP695NL); format: functional, cell-based
In short: (§1)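 H4-APP695NL human neuroglioma cells (APP695 Swedish K595N/M596L) seeded at 2 × 10^5/well and grown 24 h to confluence. Increasing compound concentrations added overnight; DMSO 1% as vehicle. Supernatant Aβ42 or Aβ40 measured by electrochemiluminescence immunoassay: biotinylated 4G8 plus C-terminus-specific rabbit antibodies, captured on streptavidin beads.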
Target sequence in this assay (P05067 18-770 limits assumed): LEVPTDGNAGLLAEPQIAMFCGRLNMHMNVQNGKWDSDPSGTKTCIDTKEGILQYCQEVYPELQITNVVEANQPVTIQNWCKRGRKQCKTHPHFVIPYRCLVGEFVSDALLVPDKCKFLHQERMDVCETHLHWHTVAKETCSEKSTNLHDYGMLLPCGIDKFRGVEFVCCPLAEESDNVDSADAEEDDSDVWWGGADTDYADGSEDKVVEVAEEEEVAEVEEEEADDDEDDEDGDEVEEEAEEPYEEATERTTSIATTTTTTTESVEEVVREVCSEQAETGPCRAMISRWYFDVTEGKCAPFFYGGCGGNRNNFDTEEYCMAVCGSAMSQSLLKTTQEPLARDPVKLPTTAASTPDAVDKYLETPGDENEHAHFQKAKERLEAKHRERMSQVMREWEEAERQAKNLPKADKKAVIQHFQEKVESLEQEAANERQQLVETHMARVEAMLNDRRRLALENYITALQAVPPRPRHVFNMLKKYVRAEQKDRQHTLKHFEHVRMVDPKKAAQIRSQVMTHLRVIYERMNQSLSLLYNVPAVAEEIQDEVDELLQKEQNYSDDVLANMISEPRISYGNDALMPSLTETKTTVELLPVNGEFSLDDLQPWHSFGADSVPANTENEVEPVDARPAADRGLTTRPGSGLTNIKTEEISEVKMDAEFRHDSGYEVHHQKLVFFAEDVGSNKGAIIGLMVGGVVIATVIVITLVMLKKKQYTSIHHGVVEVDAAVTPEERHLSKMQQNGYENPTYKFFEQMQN

[2] = target: T2, Prostaglandin G/H synthase 1 (Rattus norvegicus) (UniProt Q63921); assay: Percent inhibition against cyclooxygenase-1 at 100 uM in rat blood
T2 sequence (whole entry): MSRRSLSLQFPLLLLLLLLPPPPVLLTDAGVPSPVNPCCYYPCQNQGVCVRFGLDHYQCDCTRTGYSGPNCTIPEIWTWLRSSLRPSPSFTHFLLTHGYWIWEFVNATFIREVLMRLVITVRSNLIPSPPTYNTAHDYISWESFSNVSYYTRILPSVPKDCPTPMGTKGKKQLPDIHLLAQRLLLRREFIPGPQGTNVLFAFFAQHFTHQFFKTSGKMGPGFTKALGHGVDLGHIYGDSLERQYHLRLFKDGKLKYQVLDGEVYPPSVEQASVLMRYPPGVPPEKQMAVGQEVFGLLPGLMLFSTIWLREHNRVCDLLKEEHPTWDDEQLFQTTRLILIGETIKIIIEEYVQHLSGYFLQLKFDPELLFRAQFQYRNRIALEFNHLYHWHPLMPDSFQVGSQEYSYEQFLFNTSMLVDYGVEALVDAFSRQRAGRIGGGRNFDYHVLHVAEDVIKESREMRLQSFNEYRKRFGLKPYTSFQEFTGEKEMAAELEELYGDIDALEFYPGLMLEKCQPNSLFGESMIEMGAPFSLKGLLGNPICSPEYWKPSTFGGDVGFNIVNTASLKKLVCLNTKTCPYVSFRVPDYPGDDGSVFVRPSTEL
In short: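 Fresh rat whole blood preincubated 1 h at 37 °C with compound (100 μM) or DMSO (0.3% final). Stimulated 30 min with A23187 calcium ionophore; plasma thromboxane B2 measured by radioimmunoassay.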

Cytochrome P450 2C19 [3] = target: T3, Cytochrome P450 2C19 (Homo sapiens, UniProt P33261); assay: Compound dissolved in DMSO was tested for interaction with baculovirus-insect cells expressing human cytochrome P450 at 100 uM; format: ADME
In short: (§2)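 Microsomes from baculovirus-insect cells expressing human CYP1A2, 2C9, 2C19, 2D6 or 3A4. Compound serially diluted with an NADPH-regenerating mix (16.3 μM NADP+, 0.83 mM glucose-6-phosphate, 0.83 mM MgCl2, 0.4 U/mL G6PDH). Pre-warmed 10 min at 37 °C, then isoform-specific substrate added in 0.35 M potassium phosphate pH 7.4. Fluorometric read-out; IC50 by nonlinear regression.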

Caco-2 = assay: Permeability in the Caco-2 cell; high absorption; format: ADME, cell-based; conditions: human
In short: (§3)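 Caco-2 monolayers on polycarbonate Transwell inserts, 2 h at 37 °C. Apical and basolateral solutions analysed by LC-MS/MS (SRM). Papp = Cb·Vb/(C0·A·t).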

[4] = target: T1, Amyloid-beta precursor protein; conditions: at 100 µM
Target sequence in this assay (P05067 whole entry): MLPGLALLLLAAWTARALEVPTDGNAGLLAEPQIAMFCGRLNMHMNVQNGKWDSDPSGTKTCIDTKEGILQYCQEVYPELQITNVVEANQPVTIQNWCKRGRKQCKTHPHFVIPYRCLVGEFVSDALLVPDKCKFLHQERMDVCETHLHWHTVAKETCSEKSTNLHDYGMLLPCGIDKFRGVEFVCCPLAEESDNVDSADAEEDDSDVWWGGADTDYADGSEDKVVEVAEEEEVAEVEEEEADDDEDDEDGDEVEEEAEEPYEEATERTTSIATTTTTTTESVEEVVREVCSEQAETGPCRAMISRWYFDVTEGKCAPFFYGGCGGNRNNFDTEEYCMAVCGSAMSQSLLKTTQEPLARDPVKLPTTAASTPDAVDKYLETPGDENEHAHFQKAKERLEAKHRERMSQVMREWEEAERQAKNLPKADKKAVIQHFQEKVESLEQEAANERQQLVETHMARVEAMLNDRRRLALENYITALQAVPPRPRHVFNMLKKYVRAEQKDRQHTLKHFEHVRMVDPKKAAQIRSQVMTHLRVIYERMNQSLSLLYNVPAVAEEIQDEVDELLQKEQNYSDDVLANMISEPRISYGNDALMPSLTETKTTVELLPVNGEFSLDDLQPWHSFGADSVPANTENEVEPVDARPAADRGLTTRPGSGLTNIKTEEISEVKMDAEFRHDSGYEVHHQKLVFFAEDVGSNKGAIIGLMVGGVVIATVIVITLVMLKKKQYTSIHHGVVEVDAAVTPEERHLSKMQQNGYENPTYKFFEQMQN

[5] = Area under curve after administration to rats at a dose of 7.6 mg/kg orally; format: ADME, organism-based; set-up: dose 7.6 mg/kg, route oral; conditions: rat, in vivo, po
[6] = Area under curve after administration to rats at adose of 1.5 mg/kg intravenously; format: ADME, organism-based; set-up: dose 1.5 mg/kg, route intravenous; conditions: rat, in vivo, iv
[7] = Maximum time corresponding to maximum concentration after administration to rats at a dose of 7.6 mg/kg orally; format: ADME, organism-based; set-up: dose 7.6 mg/kg, route oral; conditions: rat, in vivo, po
[8] = Maximum time corresponding to maximum concentration after administration to rats at a dose of 1.5 mg/kg intravenously; format: ADME, organism-based; set-up: dose 1.5 mg/kg, route intravenous; conditions: rat, in vivo, iv
[9] = Absolute oral bioavailability after administration to rats at a dose of 7.6 mg/kg orally; format: ADME, organism-based; conditions: rat, in vivo
[10] = Maximal concentration in rats after 1.5 mg/kg intravenous dose; format: ADME, organism-based; set-up: dose 1.5 mg/kg, route intravenous; conditions: rat, in vivo
[11] = Intestinal drug absorption was estimated in vitro using human colon adenocarcinoma (Caco-2) cell monolayers; format: ADME; in short: as §3
[12] = target: T4, Prostaglandin G/H synthase 1 (Rattus norvegicus, UniProt Q63921); assay: Concentration required to inhibit cyclooxygenase-1 in rat blood
T4 sequence (Q63921 whole entry): T2 sequence (whole entry)
In short: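 Fresh rat whole blood was preincubated 1 h at 37 °C with compound (100 μM or a concentration series; DMSO 0.3% final). It was then stimulated 30 min with the Ca²⁺ ionophore A23187. Thromboxane B2 in the plasma was measured by radioimmunoassay.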

[13] = Total body clearance after administration to rats at a dose of 1.5 mg/kg intravenously; format: ADME, organism-based; set-up: dose 1.5 mg/kg, route intravenous; conditions: rat, in vivo, iv
[14] = Elimination phase half-life after administration to rats at a dose of 7.6 mg/kg orally; format: ADME, organism-based; set-up: dose 7.6 mg/kg, route oral; conditions: rat, in vivo, po
[15] = Elimination phase half-life after administration to rats at a dose of 1.5 mg/kg intravenously; format: ADME, organism-based; set-up: dose 1.5 mg/kg, route intravenous; conditions: rat, in vivo, iv
Cytochrome P450 2C19 [16] = target: T3, Cytochrome P450 2C19; assay: Compound was tested for interaction with baculovirus-insect cells expressing human cytochrome P450; No interactions at 100 uM; format: ADME
[17] = Maximal concentration in rats after 7.6 mg/kg oral dose; format: ADME, organism-based; set-up: dose 7.6 mg/kg, route oral; conditions: rat, in vivo
[18] = In vivo steady state metabolic clearance of the compound; conditions: rat
Cytochrome P450 2C9 [19] = target: T5, Cytochrome P450 2C9 (Homo sapiens, UniProt P11712); assay: Interaction with human cytochrome P450 isoform 2C9 expressed in baculovirus-insect cells at 100 uM; format: ADME; in short: as §2
Cytochrome P450 3A4 = Cytochrome P450 3A4 (Homo sapiens, UniProt P08684); assay: Inhibition of cytochrome P450 3A4 at 100 uM; activation observed; format: ADME
In short: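 Supersome microsomes from baculovirus-insect cells expressing human CYP1A2, 2C9, 2C19, 2D6 or 3A4 were used with isoform-specific fluorogenic substrates. Compounds were serially diluted with an NADP⁺/glucose-6-phosphate regenerating system in 0.35 M potassium phosphate, pH 7.4. Plates were prewarmed 10 min at 37 °C, reactions stopped with acetonitrile/Tris, and fluorescence read. IC50 was obtained by nonlinear regression.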

[20] = target: T1, Amyloid-beta precursor protein; assay: Concentration required to inhibit A beta 40 peptide; in short: as §1
Target sequence in this assay (P05067 whole entry): as above

Cytochrome P450 2C9 [21] = target: T5, Cytochrome P450 2C9; assay: Interaction with human cytochrome P450 isoform 2C9 expressed in baculovirus-insect cells; Activation was observed due to interference in assay; format: ADME; in short: as §2

T5 sequence (P11712 whole entry, canonical isoform): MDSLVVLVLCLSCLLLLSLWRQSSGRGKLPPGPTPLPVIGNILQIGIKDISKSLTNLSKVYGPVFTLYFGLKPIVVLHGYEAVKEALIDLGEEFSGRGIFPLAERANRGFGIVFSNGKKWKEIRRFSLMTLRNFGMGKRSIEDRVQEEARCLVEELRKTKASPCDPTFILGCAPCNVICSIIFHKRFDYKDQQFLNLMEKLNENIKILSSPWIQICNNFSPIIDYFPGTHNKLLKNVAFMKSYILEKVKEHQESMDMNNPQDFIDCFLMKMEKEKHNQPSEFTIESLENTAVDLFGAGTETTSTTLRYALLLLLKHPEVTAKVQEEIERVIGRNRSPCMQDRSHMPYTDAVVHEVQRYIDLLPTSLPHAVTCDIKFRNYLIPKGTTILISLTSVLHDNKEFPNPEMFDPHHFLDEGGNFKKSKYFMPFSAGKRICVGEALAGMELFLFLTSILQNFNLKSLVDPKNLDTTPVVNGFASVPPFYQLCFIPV
T3 sequence (P33261 whole entry, canonical isoform): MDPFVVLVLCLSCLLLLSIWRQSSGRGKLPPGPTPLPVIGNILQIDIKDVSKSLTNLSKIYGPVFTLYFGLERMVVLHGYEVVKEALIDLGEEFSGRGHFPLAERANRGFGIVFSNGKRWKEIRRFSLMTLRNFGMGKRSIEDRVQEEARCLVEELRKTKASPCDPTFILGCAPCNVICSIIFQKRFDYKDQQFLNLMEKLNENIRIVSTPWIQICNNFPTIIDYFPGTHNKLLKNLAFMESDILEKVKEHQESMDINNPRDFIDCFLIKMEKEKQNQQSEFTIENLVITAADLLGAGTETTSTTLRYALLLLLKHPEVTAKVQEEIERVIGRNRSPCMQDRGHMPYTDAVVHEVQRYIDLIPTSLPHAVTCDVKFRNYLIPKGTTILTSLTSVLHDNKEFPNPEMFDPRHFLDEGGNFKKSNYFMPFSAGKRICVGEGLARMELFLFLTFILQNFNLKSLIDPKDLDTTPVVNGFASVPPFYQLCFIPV
Chain of Cytochrome P450 3A4 (P08684 whole entry, canonical isoform): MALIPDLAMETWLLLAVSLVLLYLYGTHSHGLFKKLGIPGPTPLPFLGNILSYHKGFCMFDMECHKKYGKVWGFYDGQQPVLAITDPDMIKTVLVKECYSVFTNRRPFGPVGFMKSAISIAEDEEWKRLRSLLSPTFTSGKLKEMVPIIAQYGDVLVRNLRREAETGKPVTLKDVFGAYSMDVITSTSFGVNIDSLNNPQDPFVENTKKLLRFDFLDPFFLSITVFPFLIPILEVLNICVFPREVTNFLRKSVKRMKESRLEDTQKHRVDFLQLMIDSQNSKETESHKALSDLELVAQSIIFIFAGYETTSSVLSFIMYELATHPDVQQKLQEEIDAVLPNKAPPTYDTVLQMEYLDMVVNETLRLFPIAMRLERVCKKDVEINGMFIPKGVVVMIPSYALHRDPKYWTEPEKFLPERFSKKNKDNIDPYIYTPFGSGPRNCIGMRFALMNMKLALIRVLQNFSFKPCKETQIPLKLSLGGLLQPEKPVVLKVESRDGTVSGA

## CC(C(=O)O)c1ccc(-c2ccc(C(F)(F)F)cc2)c(F)c1 (stereo not given)
[1]
  IC50: 129 µM
[2]
  inhibition: 40%
Cytochrome P450 2C19 [3]
  Inhibition: No interactions
Caco-2
  Absoption: High
[4]
  inhibition: 60%

## CC(C(=O)O)c1ccc(-c2ccccc2)c(F)c1 (stereo not given) [FLURBIPROFEN]
[5]
  AUC: 311 µg/h/mL
[6]
  AUC: 78 µg/h/mL
[1]
  IC50: 305 µM
[7]
  Tmax: 0.5 h
[8]
  Tmax: 0.3 h
[9]
  bioavailability: 78.3%
[10]
  Cmax: 9100 ng/mL
[11]
  Papp: > 5 ×10⁻⁶ cm/s
[12]
  IC50: 0.17 µM
[13]
  Clearance: 0.318 mL/min/kg
[14]
  half-life: 4.9 h
[15]
  half-life: 5.1 h
Cytochrome P450 2C19 [16]
  Inhibition: No interactions
[17]
  Cmax: 49100 ng/mL
[4]
  inhibition: 30%
[18]
  Clearance: 13.9 mL/h

## CC(C(=O)O)c1ccc(-c2csc3ccccc23)c(F)c1 (stereo not given)
[1]
  IC50: 83 µM
[11]
  Papp: > 5 ×10⁻⁶ cm/s
[2]
  inhibition: 68%
Cytochrome P450 2C9 [19]
  Activation: > 50%
[4]
  inhibition: 96%

## O=C(O)C1(c2ccc(-c3ccc(C4CCCCC4)cc3)c(F)c2)CC1
Cytochrome P450 3A4
  IC50: 59 µM
[2]
  inhibition: 12%
[4]
  inhibition: 60%

## CC(C(=O)O)c1ccc(-c2cc(Cl)cc(Cl)c2)c(F)c1 (stereo not given)
[1]
  IC50: 77 µM
[11]
  Papp: > 5 ×10⁻⁶ cm/s
[20]
  IC50: 94 µM
[2]
  inhibition: 65%
Cytochrome P450 2C9 [21]
  Activation: > 50%
[4]
  inhibition: 75%
